Measured values as given in article PMC6648849 (ACS Omega, 2019).

Experiments:
HepG2 cells [1] = assay: cellular uptake by CLSM in HepG2 cells; assay type: cell-based, human; settings: 10 μM, 6 h, 37 °C, 5% CO2; CLSM fluorescence imaging
In short: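 HepG2 cells seeded on glass-bottom dishes at 2.0 × 10^4 cells/well, grown ~24 h, then transduced with BacMam tubulin–GFP for 24 h at 37 °C, 5% CO2. Incubated with 10 μM test compound in medium, PBS-washed, and nuclei stained with 5 μg/mL Hoechst 33342 for 10 min. Confocal imaging: compound ex 550/em 574 nm, GFP ex 489/em 510 nm.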

HepG2 cells [2] = assay: cell viability assay; assay type: cell-based, human; settings: 0–20 μM, 37 °C, 5% CO2, WST (Cell Counting Kit-8), absorbance at 450 nm
In short: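 HepG2 cells plated at 1.0 × 10^4 cells/well and grown 24 h at 37 °C, 5% CO2. Medium replaced with 0–20 μM test compound for 24 or 72 h. Then fresh medium plus Cell Counting Kit-8 (WST) reagent, 4 h incubation, and absorbance read at 450 nm. Viability (%) is relative to untreated control cells set as 100%.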

MTs [3] = assay: depolymerization/polymerization of MTs in living HepG2 cells; assay type: cell-based, human; settings: 10 μM colchicine coincubated with 10 μM TP–TMR, 6 h, 37 °C
In short: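 HepG2 cells expressing BacMam-delivered tubulin–GFP were coincubated with 10 μM test compound and 10 μM colchicine for 6 h at 37 °C under 5% CO2. Nuclei stained with Hoechst 33342 after a PBS wash. Compound and tubulin–GFP signals imaged by confocal microscopy to assess colocalization of compound fluorescence with microtubule fibres.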

[4] = cited from earlier work
MTs [5] = settings: cited from earlier work

With “5(6)-carboxytetramethylrhodamine [TMR–COOH]” the “cellular uptake into HepG2 cells” value (HepG2 cells [1]) was “not observed”.
For `COc1cc2c(c(OC)c1OC)-c1ccc(OC)c(=O)cc1[C@@H](NC(C)=O)CC2` [colchicine], the “cytotoxicity against HepG2 cells, 24 h” value (HepG2 cells [2]) was “clear cytotoxicity in a concentration-dependent manner” and the “effect on polymerization of MTs in HepG2 cells” value (MTs [3]) was “polymerization of MTs was inhibited”.
For `CC(=O)O[C@H]1C(=O)[C@@]2(C)[C@H]([C@H](OC(=O)c3ccccc3)[C@]3(O)C[C@H](OC(=O)[C@H](O)[C@@H](NC(=O)c4ccccc4)c4ccccc4)C(C)=C1C3(C)C)[C@]1(OC(C)=O)CO[C@@H]1C[C@@H]2O` [taxol], the “cytotoxicity against HepG2 cells, 24 h” value (HepG2 cells [2]) was “clear cytotoxicity in a concentration-dependent manner”.
For CGGGKKHVPGGGSVQIVYKPVDL [TP], the water solubility [4] is given as “high water solubility at millimolar concentrations” and the “effect of binding on polymerization/depolymerization of MTs in vitro” value (MTs [5]) is given as “does not inhibit”.
